Measured values published in ChEMBL document CHEMBL6083209, “Pyridazinone-based derivatives as anticancer agents endowed with anti-microbial activity: molecular design, synthesis, and biological investigation” (RSC Med Chem, 2024).
pIC50: −log10 of the molar value. Values after ≈ are worked out from the molar mass of the structure shown. Active and inactive are the calls of the source. The calls are words filed in the database; no cut-off is given here.

Columns and labels:
[1] = tested on: Escherichia coli; assay: Antimicrobial activity against Escherichia coli ATCC 25922 by broth microdilution method
[2] = tested on: Candida albicans; assay: Antimicrobial activity against Candida albicans ATCC 10231 by broth microdilution method
[3] = tested on: Staphylococcus aureus; assay: Antimicrobial activity against Staphylococcus aureus ATCC 29213 by broth microdilution method
[4] = tested on: Staphylococcus aureus; assay: Antimicrobial activity against Staphylococcus aureus; assay type: functional
[5] = tested on: CCRF-CEM; assay: Antiproliferative activity against human CCRF-CEM cells assessed as growth inhibition at 10 uM incubated for 48 hrs by SRB method; assay type: functional; conditions: read-out: GI
How it was run: (§1)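 NCI-60 one-dose screen at 10 μM. Cells were grown in RPMI 1640 with 5% FBS and 2 mM L-glutamine and plated at 5000–40 000 cells/well for 24 h. Drug exposure was 48 h at 37 °C, 5% CO2. Cells were fixed with TCA, stained with 0.4% SRB and read at 515 nm. Growth is expressed as percent of untreated control and time-zero plates.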

[6] = tested on: PC-3; assay: Antiproliferative activity against human PC-3 cells assessed as growth inhibition at 10 uM incubated for 48 hrs by SRB method; assay type: functional; conditions: PC-3, read-out: GI
How it was run: as §1

[7] = tested on: K562; assay: Antiproliferative activity against human K562 cells assessed as growth inhibition at 10 uM incubated for 48 hrs by SRB method; assay type: functional; conditions: K562, read-out: GI
How it was run: as §1

[8] = tested on: RPMI-8226; assay: Antiproliferative activity against human RPMI-8226 cells assessed as growth inhibition at 10 uM incubated for 48 hrs by SRB method; assay type: functional; conditions: RPMI-8226, read-out: GI
How it was run: as §1

[9] = tested on: NCI-H522; assay: Antiproliferative activity against human NCI-H522 cells assessed as growth inhibition at 10 uM incubated for 48 hrs by SRB method; assay type: functional; conditions: NCI-H522, read-out: GI
How it was run: as §1

[10] = tested on: SF-295; assay: Antiproliferative activity against human SF-295 cells assessed as growth inhibition at 10 uM incubated for 48 hrs by SRB method; assay type: functional; conditions: read-out: GI
How it was run: as §1

[11] = tested on: OVCAR-3; assay: Antiproliferative activity against human OVCAR-3 cells assessed as growth inhibition at 10 uM incubated for 48 hrs by SRB method; assay type: functional; conditions: read-out: GI
How it was run: as §1

[12] = tested on: T47D; assay: Antiproliferative activity against human T47D cells assessed as growth inhibition at 10 uM incubated for 48 hrs by SRB method; assay type: functional; conditions: read-out: GI
How it was run: as §1

[13] = tested on: MCF7; assay: Antiproliferative activity against human MCF7 cells assessed as growth inhibition at 10 uM incubated for 48 hrs by SRB method; assay type: functional; conditions: read-out: GI
How it was run: as §1

[14] = tested on: KM12; assay: Antiproliferative activity against human KM12 cells assessed as growth inhibition at 10 uM incubated for 48 hrs by SRB method; assay type: functional; conditions: read-out: GI
How it was run: as §1

[15] = Upregulation of p53 gene expression in human A549 cells assessed as fold increase by qRT-PCR analysis; assay type: functional
How it was run: (§2)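 A549/ATCC cells treated, total RNA DNase-treated and checked by 260/280 ratio (1.8–2.1). Reverse transcription with oligo-dT and MuLV RT: 25 °C 10 min, 42 °C 1 h, 99 °C 5 min. qPCR of 40 cycles (95 °C 15 s, 55 °C 30 s, 72 °C 30 s) followed by melt curve. Relative expression by the 2−ΔΔCT method, mean ± SEM.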

[16] = Upregulation of Bax gene expression in human A549 cells assessed as fold increase by qRT-PCR analysis; assay type: functional
How it was run: as §2

[17] = tested on: A549; assay: Downregulation of Bcl-2 gene expression in human A549 cells by qRT-PCR analysis; assay type: functional, cell-based
How it was run: as §2

[18] = biological target: Vascular endothelial growth factor receptor 2 (Homo sapiens, UniProt P35968); assay: Inhibition of VEGFR2 (unknown origin)
Vascular endothelial growth factor receptor 2, sequence (P35968 whole entry): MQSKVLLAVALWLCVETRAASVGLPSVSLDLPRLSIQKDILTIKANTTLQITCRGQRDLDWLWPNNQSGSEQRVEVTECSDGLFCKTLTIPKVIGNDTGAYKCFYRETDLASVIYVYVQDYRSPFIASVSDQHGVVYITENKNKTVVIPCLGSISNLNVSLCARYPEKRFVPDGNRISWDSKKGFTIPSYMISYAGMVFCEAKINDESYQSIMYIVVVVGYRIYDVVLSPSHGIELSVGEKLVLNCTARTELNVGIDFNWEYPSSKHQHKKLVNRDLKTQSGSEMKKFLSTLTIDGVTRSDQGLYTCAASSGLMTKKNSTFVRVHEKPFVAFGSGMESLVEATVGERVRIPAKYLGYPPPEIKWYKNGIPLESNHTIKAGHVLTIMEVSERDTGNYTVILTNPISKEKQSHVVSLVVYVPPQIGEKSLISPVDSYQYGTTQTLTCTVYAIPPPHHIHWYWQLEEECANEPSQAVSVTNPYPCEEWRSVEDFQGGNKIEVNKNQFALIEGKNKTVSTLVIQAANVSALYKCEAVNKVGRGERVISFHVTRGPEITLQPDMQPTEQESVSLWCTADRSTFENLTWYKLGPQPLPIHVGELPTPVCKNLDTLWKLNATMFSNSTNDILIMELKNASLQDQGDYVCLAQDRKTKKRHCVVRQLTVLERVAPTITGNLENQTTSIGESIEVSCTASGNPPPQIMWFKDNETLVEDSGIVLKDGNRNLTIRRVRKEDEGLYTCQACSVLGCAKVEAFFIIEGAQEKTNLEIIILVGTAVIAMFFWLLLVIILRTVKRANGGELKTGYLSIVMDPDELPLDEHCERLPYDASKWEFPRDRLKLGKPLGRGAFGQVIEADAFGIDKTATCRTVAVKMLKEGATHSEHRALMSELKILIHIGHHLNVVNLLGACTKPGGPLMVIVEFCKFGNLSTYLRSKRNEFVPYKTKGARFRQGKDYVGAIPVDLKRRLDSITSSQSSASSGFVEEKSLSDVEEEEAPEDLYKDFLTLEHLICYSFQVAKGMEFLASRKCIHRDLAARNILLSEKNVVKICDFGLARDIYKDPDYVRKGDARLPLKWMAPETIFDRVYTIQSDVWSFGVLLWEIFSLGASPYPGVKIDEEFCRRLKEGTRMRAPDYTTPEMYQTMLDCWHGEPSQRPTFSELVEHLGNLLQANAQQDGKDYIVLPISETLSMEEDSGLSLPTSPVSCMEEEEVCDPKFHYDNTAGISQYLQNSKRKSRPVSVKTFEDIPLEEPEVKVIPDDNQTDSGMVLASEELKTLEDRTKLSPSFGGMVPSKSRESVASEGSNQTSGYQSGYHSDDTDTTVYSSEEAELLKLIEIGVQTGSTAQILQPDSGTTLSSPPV

Compound	MIC [1] [µg/mL]	MIC [2] [µg/mL]	MIC [3] [µg/mL]	also measured
O=C(NC(=S)Nc1ccc(-c2ccc(=O)[nH]n2)cc1)c1cccc(F)c1	256 (≈ 695 µM)	512 (≈ 1390 µM)	128 (≈ 347 µM)	–
O=c1ccc(-c2ccc(NC(=S)Nc3cccc(Br)c3)cc2)n[nH]1	1020 (≈ 2550 µM)	32 (≈ 79.7 µM)	128 (≈ 319 µM)	–
CC(=O)N1CCN(c2ccc(OCC3COC(Cn4ccnc4)(c4ccc(Cl)cc4Cl)O3)cc2)CC1 (stereo not drawn) [KETOCONAZOLE]	–	2 (≈ 3.76 µM)	–	–
O=C(NC(=S)Nc1ccc(/C=C/c2ccc(=O)[nH]n2)cc1)c1ccc(Cl)c(Cl)c1	1020 (≈ 2300 µM)	512 (≈ 1150 µM)	256 (≈ 575 µM)	–
O=c1ccc(-c2ccc(NS(=O)(=O)c3cccc(Cl)c3)cc2)n[nH]1	1020 (≈ 2830 µM)	256 (≈ 708 µM)	256 (≈ 708 µM)	–
CNC(C)[C@@H]1CC[C@@H](N)[C@@H](O[C@H]2[C@H](O)[C@@H](O[C@H]3OC[C@](C)(O)[C@H](NC)[C@H]3O)[C@H](N)C[C@@H]2N)O1.CN[C@@H]1[C@@H](O)[C@@H](O[C@@H]2[C@@H](O)[C@H](O[C@H]3O[C@H](C(C)N)CC[C@H]3N)[C@@H](N)C[C@H]2N)OC[C@]1(C)O.CN[C@@H]1[C@@H](O)[C@@H](O[C@@H]2[C@@H](O)[C@H](O[C@H]3O[C@H](CN)CC[C@H]3N)[C@@H](N)C[C@H]2N)OC[C@]1(C)O (stereo partly drawn)	–	–	0.5	–
N#Cc1ccc(Oc2cccc(NC(=O)Nc3ccc(Cl)c(C(F)(F)F)c3)c2)cc1Cl	–	–	–	MIC [4]: 0.5 µg/mL (≈ 1.07 µM)
O=C(NC(=S)Nc1ccc(-c2ccc(=O)[nH]n2)cc1)c1ccc(Cl)c(F)c1	> 1020	512 (≈ 1270 µM)	> 1020	–
O=C(Nc1ccc(-c2ccc(=O)[nH]n2)cc1)Nc1cccc(Cl)c1	> 1020	> 1020	256 (≈ 751 µM)	inhibition of growth at 10 µM [5]: 72.9%; inhibition of growth at 10 µM [6]: 68%; inhibition of growth at 10 µM [7]: 68.4%; inhibition of growth at 10 µM [8]: 73.5%; inhibition of growth at 10 µM [9]: 73.5%; inhibition of growth at 10 µM [10]: 72.7%; inhibition of growth at 10 µM [11]: 62.2%; inhibition of growth at 10 µM [12]: 74.7%; inhibition of growth at 10 µM [13]: 64%; inhibition of growth at 10 µM [14]: 66.4%
COc1cccc2c1C(=O)c1c(O)c3c(c(O)c1C2=O)C[C@@](O)(C(=O)CO)C[C@@H]3O[C@H]1C[C@H](N)[C@H](O)[C@H](C)O1 [DOXORUBICIN]	–	–	–	fold change (FC) [15]: 3; fold change (FC) [16]: 3; Activity [17]: Active
O=c1ccc(-c2ccc(NS(=O)(=O)c3ccc(Cl)cc3)cc2)n[nH]1	256 (≈ 708 µM)	256 (≈ 708 µM)	128 (≈ 354 µM)	–
O=C(NC(=S)Nc1ccc(/C=C/c2ccc(=O)[nH]n2)cc1)c1cccc(Br)c1	256 (≈ 562 µM)	512 (≈ 1120 µM)	1020 (≈ 2250 µM)	–
O=C(Nc1ccc(Oc2ccc(=O)[nH]n2)cc1)Nc1ccc(Cl)c(Cl)c1	–	–	–	MIC [4]: 0.5 µg/mL (≈ 1.28 µM)
O=C(NC(=S)Nc1ccc(-c2ccc(=O)[nH]n2)cc1)c1ccc(Cl)cc1	512 (≈ 1330 µM)	512 (≈ 1330 µM)	256 (≈ 665 µM)	–
O=c1ccc(-c2ccc(NS(=O)(=O)c3ccc(F)c(Cl)c3)cc2)n[nH]1	256 (≈ 674 µM)	256 (≈ 674 µM)	128 (≈ 337 µM)	–
O=C(NC(=S)Nc1ccc(-c2ccc(=O)[nH]n2)cc1)c1ccc(Br)cc1	128 (≈ 298 µM)	512 (≈ 1190 µM)	128 (≈ 298 µM)	–
O=C(Nc1ccc(Cl)c(C(F)(F)F)c1)Nc1ccc(Cl)c(C(F)(F)F)c1	–	–	–	MIC [4]: 0.25 µg/mL (≈ 0.599 µM); pIC50 [18]: 8.95
O=C(Nc1ccc(F)cc1)Nc1ccc(-c2ccc(=O)[nH]n2)cc1	256 (≈ 789 µM)	> 1020	256 (≈ 789 µM)	–
O=c1ccc(/C=C/c2ccc(NS(=O)(=O)c3cccc(Br)c3)cc2)n[nH]1	512 (≈ 1180 µM)	512 (≈ 1180 µM)	1020 (≈ 2370 µM)	–
O=C(Nc1ccc(-c2ccc(=O)[nH]n2)cc1)Nc1cccc(Br)c1	512 (≈ 1330 µM)	> 1020	128 (≈ 332 µM)	–
O=C1CCC(c2ccc(NC(=S)NC(=O)c3ccc([N+](=O)[O-])cc3)cc2)=NN1	256 (≈ 644 µM)	512 (≈ 1290 µM)	512 (≈ 1290 µM)	–
O=C(NC(=S)Nc1ccc(-c2ccc(=O)[nH]n2)cc1)c1ccc(F)cc1	256 (≈ 695 µM)	512 (≈ 1390 µM)	256 (≈ 695 µM)	–
O=c1ccc(/C=C/c2ccc(NC(=S)Nc3ccc(Cl)c(Cl)c3)cc2)n[nH]1	512 (≈ 1230 µM)	512 (≈ 1230 µM)	128 (≈ 307 µM)	–
O=C(Nc1ccc(Br)cc1)Nc1ccc(-c2ccc(=O)[nH]n2)cc1	> 1020	512 (≈ 1330 µM)	> 1020	–
